Screening results from PubChem.
Cneo AK release = Cryptococcus neoformans lysis via adenylate kinase release; C. neoformans lysis, adenylate kinase release luminescence, 4 h; normalised: neutral wells 0, clomiphene wells 100; lysis activity, % at 15 µM; 0.2% of 360,000 active;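 active = mean lysis activity across replicates of at least 80%, whatever share of replicates individually reach that level; inactive = mean lysis activity below 80%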
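Test system: log-phase Cryptococcus neoformans yeast cells; Quantity: yeast cell density of 5 × 10^6 cells/mL; Buffer or medium: YPD; Doses: single compound concentration per well; Timing: 4 h at 37 °C static, read 1 h later; Measured by: AK luminescence; Read-out basis: lysis from increased AK signal; Control set: Clomiphene as positive control.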
MITF TRPM1 HTS = MITF TRPM1 promoter activation in melanoma cells. SK-MEL-5 TRPM1-promoter luciferase, 24 h; % of positive control, neutral wells = 0. activation, % at 12.5 µM. 0.75% of 300,000 active;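 active = mean activation of at least 80% with every replicate also reaching 80%; inconclusive = mean reaches 80% but some replicate falls short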;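 also: 0% = neutral control wells and 100% = parthenolide positive control wells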
Wnt bcat act = activators of Wnt/beta-catenin signaling; activation, % at 9.35 µM; Wnt/beta-catenin reporter cell assay, activator, plate reader; 1.2% of 300,000 active; in the data active = activation above about 30%, passing the limit was not always enough; inconclusive = no clear call, values can overlap the other calls;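 also: 0% = neutral control wells and 100% = positive control wells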
PGC1a acetyl inh = modulators of PGC1a acetylation; U2OS PGC1a acetylation, AlphaScreen anti-acetyl-lysine; with virally co-expressed GCN5 acetyltransferase; inhibition, % at 15.6 µM; 0.17% of 350,000 active;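 active = every replicate shows inhibition of at least 40%; inconclusive = mean inhibition at least 40% but some replicate below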;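 also: 0% = neutral control wells and 100% = positive control wells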
An asterisk follows results filed as active; ? = inconclusive; / = no result given. Only some compounds are listed: those with a hit (about 1.5% of all), similar ones and a draw of the others.

SMILES	Cneo AK release	MITF TRPM1 HTS	Wnt bcat act	PGC1a acetyl inh
Cc1ccc(C(=O)O/N=C(\N)c2ccc(Br)cc2)cc1	/	89*	/	8
O=C(CSc1nnc(-c2ccccc2)n1-c1ccc(Cl)cc1)N/N=C/c1ccccc1C(=O)O	-6	0	-3	45*
Cc1noc(C)c1S(=O)(=O)N(C)C[C@@H]1OCCCC[C@@H](C)Oc2ccc(NC(=O)C3CCCCC3)cc2C(=O)N([C@@H](C)CO)C[C@H]1C	-1	/	/	-17
Cc1cccc(/C(N)=N/OC(=O)c2cccs2)c1	-4	8	58*	8
CCC(=O)Nc1ccc2c(c1)OC[C@@H](C)N(C(=O)NC(C)C)C[C@@H](C)[C@H](OC)CN(C)C2=O	/	/	/	5
C[C@@H]1CN([C@@H](C)CO)C(=O)c2cc(NC(=O)Nc3ccc4c(c3)OCO4)ccc2O[C@H]1CN(C)Cc1ccncc1	7	/	/	1
Nc1nc(F)nc2c1ncn2[C@@H]1O[C@H](CO)[C@@H](O)[C@H]1O	2	-91	-23	83*
COc1ccc(/C=C/c2nc3ccccc3n2Cc2ccc(OC)c(OC)c2)cc1	/	108*	23	-5
NC(=O)c1ccccc1N/C=C/C(=O)c1cccs1	-2	35	/	1
COc1ccc(NC(=O)N(C)C[C@H]2Oc3ccc(NS(=O)(=O)c4ccc(Cl)cc4)cc3C(=O)N([C@H](C)CO)C[C@H]2C)cc1	5	/	/	/
CCOC(=O)N(O)c1ccc(C=Cc2ccccc2)cc1	/	58	20	49*
Cn1cccc1C(=O)OCC(=O)Nc1ccc2c(c1)OCCO2	/	4	49*	/
O=C(Nc1ccc(Cl)c([N+](=O)[O-])c1)c1ccco1	112*	/	2	29
C[C@@H]1CN([C@H](C)CO)C(=O)c2cc(NC(=O)CCC(F)(F)F)ccc2O[C@@H](C)CCCCO[C@H]1CN(C)S(=O)(=O)c1cn(C)cn1	-2	/	/	/
Cc1cccc(C)c1NC(=O)c1ccc(N2CCCC2=O)cc1	2	11	-5	5
O=c1c2ccccc2nnn1CCc1ccccc1	-4	/	43*	-6
COc1cc(/C=C/C(=O)OCC(=O)NCCc2ccccc2)cc(OC)c1OC	/	2	41*	/
COc1cc(/C=C/C(=O)N2C(=O)c3cccc(N)c3C2=O)cc(OC)c1OC	-2	-12	135*	-1
O=C(CSc1ccc(-c2nc3ccccc3[nH]2)cn1)Nc1ccc2c(c1)OCCO2	-1	146*	/	-19
CN(C[C@H]1N[C@@H](CO)[C@@H]1c1ccc(C2=CCCC2)cc1)C(=O)c1cccc(F)c1	1	/	/	76*
CCN=c1scc(-c2ccc(F)cc2)n1/N=C/c1ccccn1	/	91*	17	-1
Cn1nc(-c2ccccc2)cc1NC(=O)CCCC(=O)O	/	4	1	/
CSc1ccc(C2c3[nH]c4ccccc4c3CCN2C(=O)c2ccnn2C)cc1 (configuration not stated)	/	31	42*	/
CCCNC(=O)C[C@H]1C[C@H]2c3cc(NC(=O)Nc4ccc(F)cc4)ccc3O[C@H]2[C@H](CO)O1	7	/	/	0
Cc1cc(C(=O)Nc2cccc3c2O[C@@H](CN(C)S(=O)(=O)c2ccccc2)[C@@H](C)CN([C@@H](C)CO)C3=O)n(C)n1	104*	/	/	5
SMILES	Cneo AK release	MITF TRPM1 HTS	Wnt bcat act	PGC1a acetyl inh
CNC[C@H]1OCCCC[C@H](C)Oc2ccc(NS(=O)(=O)c3ccccc3)cc2C(=O)N([C@H](C)CO)C[C@@H]1C	/	/	/	0
CCC(=O)N1[C@H](CO)[C@@H](c2ccc(C3=CCCCC3)cc2)[C@@H]1CN(C)C(C)=O	-2	/	/	4
Cc1cccc(-c2noc(-c3ccc(Cl)cc3[N+](=O)[O-])n2)c1	/	71	43*	/
Cc1ccc(N2CC(C(=O)Nc3ccc4c(c3)OCCO4)CC2=O)cc1C (configuration not stated)	2	1	-4	-5
C[C@@H]1CCCCO[C@@H](CN(C)C(=O)Nc2ccc3c(c2)OCO3)[C@H](C)CN([C@H](C)CO)C(=O)c2cc(NC(=O)C3CCCCC3)ccc2O1	1	/	/	-6
COc1ccc(-c2cnc3c(-c4ccc(F)cc4)cnn3c2N)cc1	3	59	43*	2
CN(C)c1ccc2c(c1)[C@H]1C[C@@H](CC(=O)NCc3ccc4c(c3)OCO4)O[C@@H](CO)[C@H]1O2	-4	/	/	1
COc1cc(/C=N\NC(C)=O)ccc1OC/C=C/c1ccccc1	0	-9	-6	/
Clc1ccc(Cc2noc(-c3cccs3)n2)cc1	-1	112*	/	-1
O=C(CSc1ncccn1)NC(=O)NCc1ccco1	-1	-12	36*	2
C[C@@H]1CN([C@@H](C)CO)C(=O)Cc2cc(NC(=O)C3CCCCC3)ccc2O[C@H]1CN(C)Cc1ccc(-c2ccccc2)cc1	-2	/	/	1
COCc1ccc(-c2c(-c3ccc(OC)cc3)oc(=O)c3cc(OC)c(OC)cc23)cc1	10	111*	28	/
O=C(Nc1ccc(NC(=O)c2cccs2)cc1)c1ccc2c(c1)OCCO2	/	-8	0	1
CC(=O)N1[C@@H]2c3ccc(-c4ccccc4F)c(=O)n3C[C@@H]2[C@@H](CO)[C@@H]1C(=O)NCC1CC1	0	/	/	3
O=C(Nc1nc(-c2ccccn2)cs1)C1CC1	7	47	10	6
O=c1oc(/C=C/c2ccco2)nc2sc3c(c12)CCC3	0	82*	-4	0
O=C(NCc1csc2ccc(Cl)cc12)Nc1ccccc1	/	/	28	-10
CCCNC(=O)N1C[C@H](C)[C@H](OC)CN(C)C(=O)c2ccc(NC(C)=O)cc2OC[C@H]1C	/	/	/	-4
O=C1Cc2c([nH]c3ccc(Br)cc23)-c2ccccc2N1	/	/	96*	-77
Nc1c(C(=O)Nc2ccccc2)nnn1-c1ccc2c(c1)OCCO2	-3	25	11	/
COc1ccc(C(=O)Nc2ccc(C(F)(F)F)n(C)c2=O)cc1	/	28	63*	/
Cc1cc2nc(N3CCN(C(=O)c4cccs4)CC3)sc2cc1C	36	118*	19	/
CCN(CC)S(=O)(=O)c1ccc(C(=O)Nc2ccc(C(F)(F)F)n(C)c2=O)cc1	4	-2	-1	/
N#C/C(=N\Nc1ccccc1[N+](=O)[O-])C(=N)N1CCCCC1	-2	57	54*	7
COc1cc(C2C3=C(CC(C)(C)CC3=O)Nc3c2c(=O)[nH]c(=O)n3Cc2ccccc2)ccc1O (configuration not stated)	-2	-9	33*	/
COc1ccc(/C=C(/NC(=O)c2ccccc2Cl)C(=O)NCCCC(=O)O)cc1	/	5	-1	36
C[C@@H]1CCCCO[C@H](CN(C)C(=O)c2ccccc2)[C@H](C)CN([C@H](C)CO)C(=O)c2cc(NS(=O)(=O)c3cn(C)cn3)ccc2O1	23	/	/	2
